Laboratory results published in ChEMBL document CHEMBL1155371, “Small molecule inhibitors of the neuropilin-1 vascular endothelial growth factor A (VEGF-A) interaction” (J Med Chem, 2010).
pIC50: −log10 of the molar value. The source made the active and inactive calls. No cut-off for these calls is given here. Where a SMILES comes first, the peptide text is derived from it.

Assays:
Neuropilin-1 [1] = target: T1, Neuropilin-1 (Homo sapiens, UniProt O14786); experiment: Displacement of [125I]VEGF-A from human NRP1 expressed in pig aortic endothelial cells at 100 uM; type: cell-based; conditions: Endothelial cell
Outline: (§1)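 PAE cells stably expressing NRP1 (Ham's F12, 10% FBS, hygromycin B) grown to confluence. Compounds at 0.1−100 μM (single-point inhibition read at 100 μM) were added, then 0.1 nM 125I-VEGF-A165. Nonspecific binding was taken with 100-fold excess unlabeled VEGF. IC50 came from competition curves; three independent experiments, triplicate per concentration, mean ± SEM.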

Neuropilin-1 [2] = target: T1, Neuropilin-1; experiment: Displacement of [125I]VEGF-A from human NRP1 expressed in pig aortic endothelial cells; type: cell-based, Endothelial cell; outline: as §1
A549 = experiment: Cytotoxicity against human A549 cells after 48 hrs by XTT method; type: functional, cell-based
Outline: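 A549 lung carcinoma cells seeded at 4 × 10^3 per well in serum-free medium, with compound added. After 44 h incubation, XTT labeling reagent was added and cells were incubated a further 4 h, giving 48 h total. Formazan read at 490 nm against a 595 nm reference. Three independent experiments, each in triplicate, reported as mean ± SEM.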

[3] = target: Vascular endothelial growth factor receptor 2 (Homo sapiens) (UniProt P35968); experiment: Displacement of biotinylated-[…] from human VEGFR2 expressed in human DU145 cells; type: cell-based; conditions: DU-145
Neuropilin-1 [4] = target: T1, Neuropilin-1; experiment: Displacement of […] from human NRP1 expressed in human DU145 cells; type: cell-based, DU-145
[5] = target: Vascular endothelial growth factor receptor 1 (Homo sapiens) (UniProt P17948); experiment: Displacement of biotinylated-[…] from human VEGFR1 expressed in human DU145 cells; type: cell-based; conditions: DU-145
[6] = target: Vascular endothelial growth factor receptor 2 (Homo sapiens) (UniProt P35968); experiment: Inhibition of VEGF-A-induced VEGFR2 phosphorylation in HUVEC by ELISA; type: cell-based
Outline: (§2)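 Confluent HUVECs were pretreated 30 min with compound or DMSO vehicle, then stimulated with or without 25 ng/mL VEGF-A165 for 5 min at 37 °C. Tyr1175-phosphorylated and total VEGFR2 in lysates were measured by sandwich ELISA kits. Three independent experiments in duplicate, mean ± SEM.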

[7] = target: Vascular endothelial growth factor receptor 1 (Homo sapiens) (UniProt P17948); experiment: Displacement of biotinylated-[…] from human VEGFR1 expressed in human A549 cells; type: cell-based
HUVEC = experiment: Inhibition of VEGF-A-induced chemotaxis in HUVEC assessed as reduction in cell migration; type: functional, cell-based; conditions: Homo sapiens
Outline: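 HUVECs in EBM/0.1% BSA were pretreated 30 min with compound or DMSO, and 1.5 × 10^5 cells were loaded into collagen I-coated 8 μm-pore transwell inserts. Cells migrated toward 25 ng/mL VEGF or medium control for 4 h at 37 °C. Migrated cells were stained and counted in four fields at ×100. Three experiments in duplicate, mean ± SEM.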

[8] = target: Vascular endothelial growth factor receptor 2 (Homo sapiens) (UniProt P35968); experiment: Displacement of biotinylated-[…] from human VEGFR2 expressed in human A549 cells; type: cell-based
Neuropilin-1 [9] = target: T1, Neuropilin-1; experiment: Displacement of […] from NRP1 b1 domain by cell-free assay
Neuropilin-1 [10] = target: T1, Neuropilin-1; experiment: Displacement of biotinylated-[…] from human NRP1 expressed in HUVEC; type: cell-based
Neuropilin-1 [11] = target: T1, Neuropilin-1; experiment: Displacement of [125I]VEGF-A from human NRP1 expressed in human A549 cells; type: cell-based
[12] = target: Vascular endothelial growth factor receptor 2 (Homo sapiens) (UniProt P35968); experiment: Inhibition of VEGF-A-induced VEGFR2 phosphorylation in HUVEC at 100 uM by ELISA; type: cell-based; outline: as §2

Sequence of Vascular endothelial growth factor receptor 2 (Homo sapiens) (P35968 whole entry, the tested form may be a part): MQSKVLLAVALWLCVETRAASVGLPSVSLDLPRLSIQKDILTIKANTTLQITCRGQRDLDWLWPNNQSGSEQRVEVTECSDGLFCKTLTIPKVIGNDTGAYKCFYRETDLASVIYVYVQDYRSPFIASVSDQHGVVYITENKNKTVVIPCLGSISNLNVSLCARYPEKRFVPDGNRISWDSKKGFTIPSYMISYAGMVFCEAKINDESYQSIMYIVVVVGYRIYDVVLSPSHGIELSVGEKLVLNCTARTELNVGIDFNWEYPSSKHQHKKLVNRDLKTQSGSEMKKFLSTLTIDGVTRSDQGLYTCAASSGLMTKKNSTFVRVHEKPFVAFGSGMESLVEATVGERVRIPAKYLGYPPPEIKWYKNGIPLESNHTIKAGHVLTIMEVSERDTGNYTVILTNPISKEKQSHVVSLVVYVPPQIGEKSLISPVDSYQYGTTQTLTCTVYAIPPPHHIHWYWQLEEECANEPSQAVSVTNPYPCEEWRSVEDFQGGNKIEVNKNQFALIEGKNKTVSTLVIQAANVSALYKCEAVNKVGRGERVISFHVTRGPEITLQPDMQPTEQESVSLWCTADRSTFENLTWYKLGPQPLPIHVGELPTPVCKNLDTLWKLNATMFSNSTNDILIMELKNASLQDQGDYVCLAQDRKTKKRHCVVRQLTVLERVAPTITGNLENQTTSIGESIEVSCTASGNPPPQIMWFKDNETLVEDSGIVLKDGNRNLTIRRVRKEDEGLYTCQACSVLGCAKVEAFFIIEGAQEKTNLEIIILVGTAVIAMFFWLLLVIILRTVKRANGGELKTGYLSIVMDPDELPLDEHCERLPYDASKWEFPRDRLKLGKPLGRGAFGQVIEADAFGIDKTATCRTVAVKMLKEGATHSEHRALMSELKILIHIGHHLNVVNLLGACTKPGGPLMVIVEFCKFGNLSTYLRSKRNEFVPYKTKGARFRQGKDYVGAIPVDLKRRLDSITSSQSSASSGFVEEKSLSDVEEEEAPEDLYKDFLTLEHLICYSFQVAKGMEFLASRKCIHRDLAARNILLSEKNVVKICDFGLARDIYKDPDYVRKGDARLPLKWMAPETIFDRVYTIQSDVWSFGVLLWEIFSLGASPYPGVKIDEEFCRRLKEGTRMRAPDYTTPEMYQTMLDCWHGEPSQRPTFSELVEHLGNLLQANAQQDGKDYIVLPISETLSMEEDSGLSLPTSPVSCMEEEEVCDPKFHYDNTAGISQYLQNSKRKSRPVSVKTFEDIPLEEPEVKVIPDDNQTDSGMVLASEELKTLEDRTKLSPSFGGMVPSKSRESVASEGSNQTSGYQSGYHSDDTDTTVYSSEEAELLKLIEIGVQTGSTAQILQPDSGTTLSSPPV
T1 sequence (O14786 whole entry): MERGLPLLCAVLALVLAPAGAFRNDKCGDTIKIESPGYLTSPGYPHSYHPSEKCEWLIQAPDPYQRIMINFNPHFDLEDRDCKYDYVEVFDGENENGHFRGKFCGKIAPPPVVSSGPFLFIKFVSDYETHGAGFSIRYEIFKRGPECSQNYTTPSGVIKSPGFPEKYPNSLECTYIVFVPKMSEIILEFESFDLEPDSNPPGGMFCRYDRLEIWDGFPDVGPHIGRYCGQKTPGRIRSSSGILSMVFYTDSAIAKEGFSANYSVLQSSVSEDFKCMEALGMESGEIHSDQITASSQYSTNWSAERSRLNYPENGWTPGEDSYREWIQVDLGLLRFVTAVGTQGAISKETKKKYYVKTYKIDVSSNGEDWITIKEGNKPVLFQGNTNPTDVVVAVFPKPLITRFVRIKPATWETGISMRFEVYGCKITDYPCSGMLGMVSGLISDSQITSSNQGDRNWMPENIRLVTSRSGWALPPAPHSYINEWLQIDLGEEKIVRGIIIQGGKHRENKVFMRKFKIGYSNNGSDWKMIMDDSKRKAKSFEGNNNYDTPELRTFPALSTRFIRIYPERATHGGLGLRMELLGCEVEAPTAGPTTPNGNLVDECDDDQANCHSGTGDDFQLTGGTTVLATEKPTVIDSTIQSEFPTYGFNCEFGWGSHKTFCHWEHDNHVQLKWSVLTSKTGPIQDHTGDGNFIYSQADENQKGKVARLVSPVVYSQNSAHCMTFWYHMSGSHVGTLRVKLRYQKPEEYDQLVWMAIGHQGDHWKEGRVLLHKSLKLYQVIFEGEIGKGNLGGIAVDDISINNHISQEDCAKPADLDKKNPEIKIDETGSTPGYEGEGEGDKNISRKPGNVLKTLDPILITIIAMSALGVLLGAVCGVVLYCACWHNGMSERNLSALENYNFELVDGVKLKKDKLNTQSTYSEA
Sequence of Vascular endothelial growth factor receptor 1 (Homo sapiens) (P17948 whole entry): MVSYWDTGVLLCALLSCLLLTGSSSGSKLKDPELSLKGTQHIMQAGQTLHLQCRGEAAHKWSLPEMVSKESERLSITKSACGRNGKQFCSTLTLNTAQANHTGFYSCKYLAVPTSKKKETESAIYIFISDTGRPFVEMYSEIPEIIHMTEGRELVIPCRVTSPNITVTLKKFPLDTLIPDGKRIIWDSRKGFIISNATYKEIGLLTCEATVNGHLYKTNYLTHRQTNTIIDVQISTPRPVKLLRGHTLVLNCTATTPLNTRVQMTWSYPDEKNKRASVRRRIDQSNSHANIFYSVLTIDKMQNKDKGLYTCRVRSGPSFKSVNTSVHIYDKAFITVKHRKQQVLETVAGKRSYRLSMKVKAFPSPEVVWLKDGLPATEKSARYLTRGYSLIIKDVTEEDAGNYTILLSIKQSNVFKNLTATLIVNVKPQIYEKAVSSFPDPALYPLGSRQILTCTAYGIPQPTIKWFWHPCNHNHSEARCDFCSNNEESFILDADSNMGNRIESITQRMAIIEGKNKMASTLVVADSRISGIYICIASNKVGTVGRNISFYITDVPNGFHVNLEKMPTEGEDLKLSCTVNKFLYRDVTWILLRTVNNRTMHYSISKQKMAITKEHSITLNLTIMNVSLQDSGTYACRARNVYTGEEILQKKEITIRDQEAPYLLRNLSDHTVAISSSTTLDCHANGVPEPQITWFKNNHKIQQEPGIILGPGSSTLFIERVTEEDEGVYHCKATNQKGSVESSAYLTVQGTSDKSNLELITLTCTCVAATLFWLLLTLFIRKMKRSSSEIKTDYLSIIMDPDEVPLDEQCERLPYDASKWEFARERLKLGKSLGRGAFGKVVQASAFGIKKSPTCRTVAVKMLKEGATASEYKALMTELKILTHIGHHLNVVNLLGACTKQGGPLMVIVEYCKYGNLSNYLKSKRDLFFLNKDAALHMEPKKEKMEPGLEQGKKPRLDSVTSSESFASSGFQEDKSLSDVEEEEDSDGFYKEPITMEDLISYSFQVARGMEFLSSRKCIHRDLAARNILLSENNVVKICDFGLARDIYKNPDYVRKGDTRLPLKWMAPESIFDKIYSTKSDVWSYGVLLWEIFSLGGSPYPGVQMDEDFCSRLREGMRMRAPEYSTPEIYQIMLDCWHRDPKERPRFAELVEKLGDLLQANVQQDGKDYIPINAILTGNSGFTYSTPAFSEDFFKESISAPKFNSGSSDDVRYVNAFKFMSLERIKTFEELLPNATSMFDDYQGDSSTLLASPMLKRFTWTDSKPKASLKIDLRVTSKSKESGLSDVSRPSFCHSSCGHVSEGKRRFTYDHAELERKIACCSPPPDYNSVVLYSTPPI

Row | Structure (SMILES) | Activity (Neuropilin-1 [1]) | other results
1 | CN(c1ccsc1C(=O)N[C@@H](CCCNC(=N)N)C(=O)O)S(=O)(=O)c1ccc([N+](=O)[O-])cc1 | 42% | –
2 | N=C(N)NCCC[C@H](NC(=O)c1sccc1S(=O)(=O)Nc1ccc(N)cc1)C(=O)O | 0% | –
3 | N=C(N)NCCC[C@H](NC(=O)c1sccc1NS(=O)(=O)c1ccc(F)cc1F)C(=O)O | 79% | pIC50 (Neuropilin-1 [2]): 4.48
4 | O=c1[nH]cc(F)c(=O)[nH]1 [FLUOROURACIL] | – | pIC50 (A549; A549, 48 h): 4.11
5 | N=C(NCCC[C@H](NC(=O)c1sccc1NS(=O)(=O)c1ccc([N+](=O)[O-])cc1)C(=O)O)N[N+](=O)[O-] | 3% | –
6 | N=C(N)NCCC[C@H](NC(=O)c1sccc1NS(=O)(=O)c1ccc([N+](=O)[O-])cc1)C(=O)O (stereo in doubt; 46) [listing 1 of 2 here] | 75% | –
7 | N=C(N)NCCC[C@H](NC(=O)c1sccc1NS(=O)(=O)c1cccc(N)c1)C(=O)O | 84% | pIC50 (Neuropilin-1 [2]): 4.85
8 | C[C@H](NC(=O)[C@@H]1CCCN1C(=O)[C@@H](N)CCCCN)C(=O)N[C@@H](CCCCN)C(=O)O (H-KPAK-OH) | 22% | –
9 | N=C(N)Nc1ccc(C[C@H](NC(=O)c2sccc2NS(=O)(=O)c2ccc(N)cc2)C(=O)O)cc1 | 13% | –
10 | N=C(N)NCCC[C@@H](CO)NC(=O)c1sccc1NS(=O)(=O)c1ccc2nsnc2c1 | 21% | –
11 | N=C(N)NCCC[C@H](NC(=O)c1cccc(-c2cccc(NC(=O)C3CCC(CN)CC3)c2)c1)C(=O)O (some centres undefined) | 49% | –
12 | N=C(N)NCCC[C@H](NC(=O)c1sccc1NS(=O)(=O)c1ccccc1[N+](=O)[O-])C(=O)O | 100% | pIC50 (Neuropilin-1 [2]): 5.05
13 | C[C@H](NC(=O)[C@@H]1CCCN1C(=O)[C@@H](N)CCCCN)C(=O)N[C@@H](CCC(N)=O)C(=O)O (H-KPAQ-OH) | 19% | –
14 | NCCCC[C@H](NC(=O)c1sccc1NS(=O)(=O)c1ccc([N+](=O)[O-])cc1)C(=O)O | 20% | –
15 | N=C(N)NCCC[C@H](NC(=O)c1ccccc1S(=O)(=O)C1CCNCC1)C(=O)O | 10% | –
16 | C[C@H](NC(=O)[C@@H]1CCCN1C(=O)[C@@H](N)CCCCN)C(=O)N[C@H](CCCNC(=N)N)C(=O)O | 22% | –
17 | N=C(N)NCCC[C@H](NC(=O)c1sccc1NS(=O)(=O)c1ccc([N+](=O)[O-])cc1)C(=O)O (stereo in doubt; 38) [listing 1 of 2 here] | 75% | –
18 | N=C(N)NCCC[C@H](NC(=O)c1cccs1)C(=O)O | 28% | –
19 | COC(=O)[C@H](CCCNC(=N)N)NC(=O)c1sccc1NS(=O)(=O)c1ccc([N+](=O)[O-])cc1 | 21% | –
20 | N=C(N)NCCC[C@H](NC(=O)c1cccc(-c2cccc(NC(=O)CCCCCN)c2)c1)C(=O)O | 40% | –
21 | N=C(N)NCCCC[C@@H](CC(=O)O)NC(=O)c1sccc1NS(=O)(=O)c1ccc2nsnc2c1 | 11% | –
22 | N=C(N)NCCC[C@H](NC(=O)c1sccc1NS(=O)(=O)c1ccc2nsnc2c1)C(=O)NO | 59% | –
23 | N=C(N)NCCC[C@H](NC(=O)c1sccc1NS(=O)(=O)c1ccc(N)cc1)C(=O)O | 78% | pIC50 (Neuropilin-1 [2]): 4.89

Row | Structure (SMILES) | Activity (Neuropilin-1 [1]) | other results
24 | N=C(N)NCCC[C@H](NC(=O)c1sccc1NS(=O)(=O)c1cccc2nonc12)C(=O)O | 87% | pIC50 (Neuropilin-1 [2]): 4.77
25 | N=C(N)NCCC[C@H](NC(=O)[C@@H]1CCCN1C(=O)[C@@H]1CCCN1C(=O)[C@@H](N)CCCCN)C(=O)O (H-KPPR-OH) | 96% | pIC50 (Neuropilin-1 [2]): 4.85
26 | Cc1oc(-c2ccc(NC(=O)CCCCN)cc2)cc1C(=O)N[C@@H](CCCNC(=N)N)C(=O)O | 31% | –
27 | N=C(N)NCCC[C@H](NC(=O)C1CCN(Cc2cccc(NC(=O)CCCCCN)c2)CC1)C(=O)O | 35% | –
28 | N=C(N)NCCCC[C@H](NC(=O)c1sccc1NS(=O)(=O)c1ccc(N)cc1)C(=O)O | 20% | –
29 | N=C(N)NCCC[C@H](NC(=O)C1CCN(Cc2nc(O)nc(NCCCCN)n2)CC1)C(=O)O | 32% | –
30 | Cc1nn(C)c(Cl)c1CNc1cccc(S(=O)(=O)Nc2ccsc2C(=O)N[C@@H](CCCNC(=N)N)C(=O)O)c1 | 88% | pIC50 (Neuropilin-1 [2]): 5.22
31 | C/N=C(/NC)NCCC[C@H](NC(=O)c1sccc1NS(=O)(=O)c1ccc([N+](=O)[O-])cc1)C(=O)O | 12% | –
32 | N=C(N)NC(=O)CC[C@H](NC(=O)c1sccc1NS(=O)(=O)c1ccc([N+](=O)[O-])cc1)C(=O)O | 58% | –
33 | N=C(N)NCCC[C@H](NC(=O)[C@H](Cc1ccccc1)NC(=O)[C@@H]1CCCN1C(=O)[C@@H](N)CCCCN)C(=O)O (H-KPFR-OH) | 63% | –
34 | CC(=O)Nc1ccc(S(=O)(=O)Nc2ccsc2C(=O)N[C@@H](CCCNC(=N)N)C(=O)O)cc1 | 84% | pIC50 (Neuropilin-1 [2]): 4.74
35 | N=C(N)NCCC[C@@H](NC(=O)c1sccc1NS(=O)(=O)c1ccc(N)cc1)C(=O)O | 36% | –
36 | N=C(N)NCCC[C@H](NC(=O)c1sccc1NS(=O)(=O)c1ccc([N+](=O)[O-])cc1)C(=O)O (stereo in doubt; 46) [listing 2 of 2 here] | – | pIC50 (Neuropilin-1 [2]; endothelial cell): 4.28
37 | C[C@@H](NC(=O)[C@@H]1CCCN1C(=O)[C@@H](N)CCCCN)C(=O)N[C@@H](CCCNC(=N)N)C(=O)O | 36% | –
38 | N=C(N)NCCC[C@H](NC(=O)c1sccc1NS(=O)(=O)c1cccc2nsnc12)C(=O)O | 99% | Activity [3]: inactive; pIC50 (Neuropilin-1 [4]): 5.52; Activity [5]: inactive; inhibition [6]: Dose-dependent effect; Activity [7]: inactive; inhibition (HUVEC): Active; Activity (A549): Active; pIC50 (Neuropilin-1 [2]): 5.10; Activity [8]: inactive; pIC50 (Neuropilin-1 [9]): 5.52; pIC50 (Neuropilin-1 [10]): 4.64; pIC50 (Neuropilin-1 [11]): 5.15; inhibition [12]: 34%
39 | C[C@H](NC(=O)[C@@H]1CCCN1C(=O)[C@H](N)CCCCN)C(=O)N[C@@H](CCCNC(=N)N)C(=O)O | 51% | –
40 | N=C(N)NCCC[C@H](NC(=O)c1sccc1NS(=O)(=O)c1ccccc1N)C(=O)O | 95% | pIC50 (Neuropilin-1 [2]): 4.77
41 | C[C@H](NC(=O)[C@@H]1CCCN1C(=O)[C@@H](N)CCCCN)C(=O)N[C@@H](CCCNC(=N)N)C(=O)O | 83% | pIC50 (Neuropilin-1 [2]): 4.52
42 | Cc1nc(S(=O)(=O)Nc2ccsc2C(=O)N[C@@H](CCCNC(=N)N)C(=O)O)cn1C | 88% | pIC50 (Neuropilin-1 [2]): 4.92
43 | CN(c1ccsc1C(=O)N[C@@H](CCCNC(=N)N)C(=O)O)S(=O)(=O)c1ccc(N)cc1 | 25% | –
44 | N=C(N)NCCC[C@H](NC(=O)c1sccc1NS(=O)(=O)c1ccc([N+](=O)[O-])cc1)C(=O)O (stereo in doubt; 38) [listing 2 of 2 here] | – | pIC50 (Neuropilin-1 [2]): 4.28
45 | N=C(N)NCCC[C@H](NC(=O)c1ccccc1NS(=O)(=O)c1ccc(N)cc1)C(=O)O | 70% | –
